Test [1] addresses Bacterial leucyl aminopeptidase (Vibrio proteolyticus, UniProt Q01693). As to the kind of experiment: Inhibition of Aeromonas proteolytica aminopeptidase using L-leucine-p-nitroanilide as substrate after 30 mins by Dixon plot analysis. In a few lines: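 Commercial Aeromonas proteolytica aminopeptidase, 2 mUnits per assay in 0.05 M Tris-HCl pH 7.5, 30 °C, started by adding enzyme. L-leucine-p-nitroanilide was set at its Km (0.02 mM). Release of p-nitroanilide was read continuously at 405 nm over 30 min for initial velocities. Ki was taken from Dixon plots, with racemic compounds tested up to their solubility limit.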

Test [2] has as its target T1, Cytosol aminopeptidase (Bos taurus, UniProt P00727).
T1 sequence (P00727 whole entry): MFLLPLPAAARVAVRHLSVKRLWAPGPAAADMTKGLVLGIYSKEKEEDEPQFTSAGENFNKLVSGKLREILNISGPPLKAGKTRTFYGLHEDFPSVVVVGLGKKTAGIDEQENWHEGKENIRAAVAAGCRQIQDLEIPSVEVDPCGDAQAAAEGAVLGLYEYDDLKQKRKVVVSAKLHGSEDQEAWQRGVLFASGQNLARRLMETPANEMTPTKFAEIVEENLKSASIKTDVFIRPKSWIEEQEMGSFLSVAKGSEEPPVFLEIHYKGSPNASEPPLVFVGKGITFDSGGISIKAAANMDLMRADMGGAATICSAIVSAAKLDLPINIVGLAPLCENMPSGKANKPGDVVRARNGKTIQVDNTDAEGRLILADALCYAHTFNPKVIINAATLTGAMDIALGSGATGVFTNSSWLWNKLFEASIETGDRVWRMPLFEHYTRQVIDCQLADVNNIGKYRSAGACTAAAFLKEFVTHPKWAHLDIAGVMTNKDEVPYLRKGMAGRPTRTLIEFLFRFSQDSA
As to the kind of experiment: Inhibition of bovine kidney cytosolic leucine aminopeptidase using L-leucine-p-nitroanilide as substrate after 30 mins by Dixon plot analysis. In a few lines: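 Cytosolic leucine aminopeptidase, purified by a published procedure, 20 Units per assay in 0.1 M Tris-HCl, 0.1 mM ZnCl2, 5 mM MnCl2, 1 M KCl, pH 8.0, at 30 °C. […] Ki came from Dixon plots of racemates.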

The target of test [3] is T2, Aminopeptidase N (Sus scrofa, UniProt P15145).
T2 sequence (P15145 whole entry): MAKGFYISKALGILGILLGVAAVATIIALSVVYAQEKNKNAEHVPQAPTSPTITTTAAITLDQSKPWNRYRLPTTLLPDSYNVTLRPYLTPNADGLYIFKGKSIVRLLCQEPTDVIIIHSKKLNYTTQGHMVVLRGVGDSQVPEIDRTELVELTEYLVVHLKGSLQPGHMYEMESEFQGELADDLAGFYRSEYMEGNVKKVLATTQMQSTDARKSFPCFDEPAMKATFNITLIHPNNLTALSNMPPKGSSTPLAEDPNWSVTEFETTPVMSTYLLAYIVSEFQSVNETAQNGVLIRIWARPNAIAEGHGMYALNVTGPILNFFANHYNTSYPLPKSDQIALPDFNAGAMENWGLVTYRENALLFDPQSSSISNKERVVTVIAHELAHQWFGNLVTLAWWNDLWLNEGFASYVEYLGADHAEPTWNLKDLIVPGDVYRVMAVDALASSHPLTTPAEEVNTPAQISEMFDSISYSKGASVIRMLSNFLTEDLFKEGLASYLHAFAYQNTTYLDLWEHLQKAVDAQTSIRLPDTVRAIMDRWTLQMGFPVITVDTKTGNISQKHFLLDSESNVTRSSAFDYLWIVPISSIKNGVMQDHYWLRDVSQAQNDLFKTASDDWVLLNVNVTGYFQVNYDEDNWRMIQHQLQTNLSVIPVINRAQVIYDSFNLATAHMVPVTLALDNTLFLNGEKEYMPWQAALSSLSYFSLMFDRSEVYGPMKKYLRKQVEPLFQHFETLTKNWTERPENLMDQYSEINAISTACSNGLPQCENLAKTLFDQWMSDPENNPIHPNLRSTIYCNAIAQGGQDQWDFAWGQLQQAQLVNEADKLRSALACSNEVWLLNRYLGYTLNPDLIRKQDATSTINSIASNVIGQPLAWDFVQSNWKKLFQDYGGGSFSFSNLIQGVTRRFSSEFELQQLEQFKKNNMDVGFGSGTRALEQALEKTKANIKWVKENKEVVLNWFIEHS
The test can be described thus: Inhibition of porcine kidney APN using L-leucine-p-nitroanilide as substrate after 30 mins by Dixon plot analysis.

Experimental findings from ChEMBL document CHEMBL1821575, “A novel amino-benzosuberone derivative is a picomolar inhibitor of mammalian aminopeptidase N/CD13” (Bioorg Med Chem, 2011) are described below.

Chain of Bacterial leucyl aminopeptidase (Q01693 whole entry): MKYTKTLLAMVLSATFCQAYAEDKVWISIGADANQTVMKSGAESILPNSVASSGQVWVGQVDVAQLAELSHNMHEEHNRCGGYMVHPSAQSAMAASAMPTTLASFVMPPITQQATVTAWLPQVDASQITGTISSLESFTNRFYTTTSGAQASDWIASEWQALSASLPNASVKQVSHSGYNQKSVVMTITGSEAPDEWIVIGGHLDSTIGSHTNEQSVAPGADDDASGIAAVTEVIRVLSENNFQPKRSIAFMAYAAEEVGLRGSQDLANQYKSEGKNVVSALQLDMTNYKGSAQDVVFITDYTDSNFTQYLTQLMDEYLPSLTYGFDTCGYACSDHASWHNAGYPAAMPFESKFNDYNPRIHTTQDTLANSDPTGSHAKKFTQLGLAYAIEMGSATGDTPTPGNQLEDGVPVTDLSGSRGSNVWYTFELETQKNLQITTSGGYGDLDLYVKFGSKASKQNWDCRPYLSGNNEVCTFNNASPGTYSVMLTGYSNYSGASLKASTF

As for `NC1CCc2c(cccc2-c2ccccc2)CC1=O` (racemic), the Ki in test [1] and in test [2] was over 100 µM in each case.

Turning to `NC1CCc2c(Cl)cccc2CC1=O` (racemic), the Ki in test [1] and in test [2] was over 100 µM throughout.

`NC1CCc2c(Br)ccc(-c3ccccc3)c2CC1=O` (racemic): the Ki was 39 µM in test [1] and 70 µM in test [2].

`NC1CCc2cccc(Br)c2CC1=O` (racemic): the values for the inhibitory constant (Ki) in test [1] and in test [2] were 213 µM and over 100 µM, respectively.

As for `NC1CCc2ccccc2CC1=O` (racemic), the results for the inhibitory constant (Ki) in test [1] and in test [2] were 900 µM and over 100 µM, respectively.

For `NC1CCc2cccc(-c3ccccc3)c2CC1=O` (racemic), the inhibition constant (Ki) in test [1] is 28 µM; in test [2] it was over 100 µM.

For `NC1CCc2c(Br)cccc2CC1=O` (racemic), the inhibitory constant (Ki) in test [1] and in test [2] was over 100 µM in each case.

On to `NC1CCc2c(ccc3ccccc23)CC1=O` (racemic), for which the figures for the Ki in test [1], in test [2] and in test [3] were over 100 µM, over 100 µM and 0.04 µM, respectively.

As for `NC1CCc2c(-c3ccccc3)ccc(-c3ccccc3)c2CC1=O` (racemic), the Ki is over 100 µM in test [1], 50 µM in test [2] and 0.04 µM in test [3].

For `NC1CCc2c(-c3ccccc3)ccc(Br)c2CC1=O` (racemic), the inhibitory constant (Ki) in test [1] was over 100 µM; in test [2], over 100 µM; in test [3] it was 0.07 µM.

As for `NC1CCc2c(Br)ccc(Br)c2CC1=O` (racemic), the figures for the Ki in test [2] and in test [3] were over 100 µM and 0.006 µM, respectively.

In the case of `NC1CCc2ccc3ccccc3c2CC1=O` (racemic), the Ki in test [1] was over 100 µM; in test [2], over 100 µM; in test [3] it was 0.1 µM.

As a reminder, the Ki is the equilibrium dissociation constant of an inhibitor or competing ligand from its target. A lower Ki goes with tighter binding.
